In brackets after ≈: the same amount, converted by molar mass. Activity calls are given as the source filed them. The rule behind the calls is not given here.
Columns and labels:
[1] = tested on: Canis familiaris; assay: Dose normalised AUC in Beagle dog at 2 mg/kg, po by LC-MS analysis; type: ADME, organism-based, Canis lupus familiaris; set-up: dose 2 mg/kg, route oral; conditions: in vivo
Outline: (§1)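 PK in Sprague-Dawley rats (iv solution in DMSO via an indwelling jugular cannula, or oral suspension in aqueous methylcellulose/Methocel) and beagle dogs (iv and oral given crossover, same vehicles). Plasma levels by LC-MS. F from oral versus iv dose-normalized AUC. Average of at least two animals; rat values within 25% of the mean.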

[2] = tested on: Human immunodeficiency virus; assay: Antiviral activity against multidrug-resistant Human immunodeficiency virus assessed as inhibition of viral replication; type: functional, organism-based
Outline: (§2)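 Phenosense cell culture assay against a panel of clinically derived RT mutant viruses in the presence of 10% FBS. IC50 is the compound concentration blocking 50% of viral replication. Each value is the average of two determinations.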

[3] = molecular target: Human immunodeficiency virus type 1 reverse transcriptase (Human immunodeficiency virus 1, UniProt Q72547, K103N); assay: Inhibition of Human immunodeficiency virus reverse transcriptase K103N mutant by SPA assay
Outline: (§3)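 Recombinant HIV-1 RT polymerase scintillation proximity assay run with mutant enzyme, reported as Ki (nM). Values are geometric means of at least two determinations, each within 2-fold of the mean; SEM is given where there were ≥3 determinations.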

[4] = tested on: Rattus norvegicus; assay: Dose normalised AUC in Sprague-Dawley rat at 10 mg/kg, po by LC-MS analysis; type: ADME, organism-based; set-up: dose 10 mg/kg, route oral; conditions: in vivo; outline: as §1
[5] = tested on: MT4; assay: Cytotoxicity against human MT4 cells up to 8.3 uM; type: cell-based
Outline: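 MT-4 cells in RPMI 1640 with 10% FBS or 50% NHS, run alongside the antiviral CIC95 assay; cytotoxicity checked up to the assay upper limit of 8.3 μM.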

[6] = tested on: Human immunodeficiency virus; assay: Antiviral activity against Human immunodeficiency virus harboring reverse transcriptase Y188L mutant assessed as inhibition of viral replication; type: functional, organism-based; outline: as §2
[7] = molecular target: Human immunodeficiency virus type 1 reverse transcriptase (Human immunodeficiency virus 1, UniProt Q72547, Y181C); assay: Inhibition of Human immunodeficiency virus reverse transcriptase Y181C mutant by SPA assay; outline: as §3
[8] = Solubility of the compound in water at pH 7; type: physicochemical
Outline: (§4)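 Water solubility of the solid compound measured at pH 2 and at pH 7.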

[9] = Bioavailability in Sprague-Dawley rat at 10 mg/kg, po and 2 mg/kg, iv; type: ADME, organism-based; conditions: in vivo; outline: as §1
[10] = Volume of distribution in Beagle dog at 2 mg/kg, po and 0.5 mg/kg, iv; type: ADME, organism-based, Canis lupus familiaris; conditions: in vivo; outline: as §1
[11] = Plasma clearance in Beagle dog at 2 mg/kg, po and 0.5 mg/kg, iv; type: ADME, organism-based, Canis lupus familiaris; outline: as §1
[12] = tested on: Human immunodeficiency virus; assay: Antiviral activity against Human immunodeficiency virus harboring reverse transcriptase K103N/P225H double mutant assessed as inhibition of viral replication; type: functional, organism-based; outline: as §2
[13] = tested on: Human immunodeficiency virus; assay: Antiviral activity against Human immunodeficiency virus harboring reverse transcriptase G190A mutant assessed as inhibition of viral replication; type: functional, organism-based; outline: as §2
[14] = tested on: Human immunodeficiency virus; assay: Antiviral activity against Human immunodeficiency virus harboring reverse transcriptase K103N/Y181C/G190A triple mutant assessed as inhibition of viral replication; type: functional, organism-based; outline: as §2
[15] = tested on: Human immunodeficiency virus; assay: Antiviral activity against Human immunodeficiency virus expressing wild type reverse transcriptase infected in human MT4 cells by p24 antigen assay in the presence of 50% normal human serum; type: functional; conditions: Human immunodeficiency virus 1, MT4; read-out: CIC95
Outline: (§5)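 MT-4 human T-lymphoid cells in RPMI 1640 with either 10% FBS or 50% NHS; CIC95 taken as the concentration inhibiting virus spread/replication by >95%. Geometric mean of at least two determinations, individual values within 2-fold; SEM given when ≥3 determinations.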

[16] = tested on: Human immunodeficiency virus; assay: Antiviral activity against Human immunodeficiency virus harboring reverse transcriptase L100l mutant assessed as inhibition of viral replication; type: functional, organism-based; outline: as §2
[17] = Inhibition of Human immunodeficiency virus reverse transcriptase by SPA assay
[18] = tested on: Human immunodeficiency virus; assay: Antiviral activity against Human immunodeficiency virus harboring reverse transcriptase L100l/K103N/P225P/H triple mutant assessed as inhibition of viral replication; type: functional, organism-based; outline: as §2
[19] = tested on: Human immunodeficiency virus; assay: Antiviral activity against Human immunodeficiency virus harboring reverse transcriptase V106A/G190A/F227L triple mutant assessed as inhibition of viral replication; type: functional, organism-based; outline: as §2
[20] = Solubility of the compound in water at pH 2; type: physicochemical; outline: as §4
[21] = Volume of distribution in Sprague-Dawley rat at 10 mg/kg, po and 2 mg/kg, iv; type: ADME, organism-based; conditions: in vivo; outline: as §1
[22] = tested on: Human immunodeficiency virus; assay: Antiviral activity against Human immunodeficiency virus harboring reverse transcriptase K101E/Y181C/G190A triple mutant assessed as inhibition of viral replication; type: functional, organism-based; outline: as §2
[23] = tested on: Human immunodeficiency virus; assay: Antiviral activity against Human immunodeficiency virus expressing wild type reverse transcriptase infected in human MT4 cells by p24 antigen assay in the presence of 10% FBS; type: functional; conditions: Human immunodeficiency virus 1, MT4; read-out: CIC95; outline: as §5
[24] = Half life in Sprague-Dawley rat at 10 mg/kg, po and 2 mg/kg, iv; type: ADME, organism-based; conditions: in vivo; outline: as §1
[25] = tested on: Human immunodeficiency virus; assay: Antiviral activity against Human immunodeficiency virus harboring reverse transcriptase Y181C mutant assessed as inhibition of viral replication; type: functional, organism-based; outline: as §2
[26] = tested on: Human immunodeficiency virus; assay: Antiviral activity against Human immunodeficiency virus harboring reverse transcriptase K101E/G190A double mutant assessed as inhibition of viral replication; type: functional, organism-based; outline: as §2
[27] = Plasma clearance in Sprague-Dawley rat at 10 mg/kg, po and 2 mg/kg, iv; type: ADME, organism-based; outline: as §1
[28] = Bioavailability in Beagle dog at 2 mg/kg, po and 0.5 mg/kg, iv; type: ADME, organism-based, Canis lupus familiaris; conditions: in vivo; outline: as §1
[29] = tested on: Human immunodeficiency virus; assay: Antiviral activity against Human immunodeficiency virus harboring reverse transcriptase G190S mutant assessed as inhibition of viral replication; type: functional, organism-based; outline: as §2
[30] = tested on: Human immunodeficiency virus; assay: Antiviral activity against Human immunodeficiency virus expressing reverse transcriptase K103N mutant infected in human MT4 cells by p24 antigen assay in the presence of 10% FBS; type: functional; conditions: Human immunodeficiency virus 1, MT4; read-out: CIC95
Outline: (§6)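 Antiviral spread assay in MT-4 human T-lymphoid cells kept in RPMI 1640 with 10% FBS. Value is the CIC95, the concentration inhibiting virus replication by >95%. Reported as the geometric mean of at least two determinations, all within 2-fold of the mean. Cytotoxicity was checked up to the assay upper limit of 8.3 μM.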

[31] = tested on: Human immunodeficiency virus; assay: Antiviral activity against wild type Human immunodeficiency virus assessed as inhibition of viral replication; type: functional, organism-based
[32] = tested on: Human immunodeficiency virus; assay: Antiviral activity against Human immunodeficiency virus expressing reverse transcriptase Y181C mutant infected in human MT4 cells by p24 antigen assay in the presence of 10% FBS; type: functional; conditions: Human immunodeficiency virus 1, MT4; read-out: CIC95; outline: as §6
[33] = Half life in Beagle dog at 2 mg/kg, po and 0.5 mg/kg, iv; type: ADME, organism-based, Canis lupus familiaris; conditions: in vivo; outline: as §1
[34] = tested on: Human immunodeficiency virus; assay: Antiviral activity against Human immunodeficiency virus harboring reverse transcriptase K103N mutant assessed as inhibition of viral replication; type: functional, organism-based; outline: as §2

**Q.** With `N#Cc1cc(Cl)cc(Oc2c(Cl)ccc3c2cnn3Cc2n[nH]c3nc(N)ccc23)c1` as the compound, how does the AUC/dose [1] read?
**A.** Its AUC/dose is 1.33 µM·h.

**Q.** And the inhibition [2]?
**A.** The inhibition was “Active”.

**Q.** What about the Ki [3] of the same compound?
**A.** Its Ki is 1.7 nM.

**Q.** And the AUC/dose [4]?
**A.** The AUC/dose was 3.64 µM·h.

**Q.** And the Activity [5]?
**A.** The Activity was “Non-toxic”.

**Q.** What about the inhibition [6] of the same compound?
**A.** Its inhibition is “inactive”.

**Q.** What about the Ki [7] of the same compound?
**A.** The Ki was 1.9 nM.

**Q.** And the solubility [8]?
**A.** Its solubility is under 0.1 µg/mL.

**Q.** What about the bioavailability [9] of the same compound?
**A.** Its bioavailability is 39%.

**Q.** And the Vd [10]?
**A.** The Vd was 2 L/kg.

**Q.** What about the clearance [11] of the same compound?
**A.** Its clearance is 7.6 mL/min/kg.

**Q.** And the inhibition [12]?
**A.** The inhibition was “Active”.

**Q.** And the inhibition [13]?
**A.** Its inhibition is “Active”.

**Q.** What about the inhibition [14] of the same compound?
**A.** The inhibition was “Active”.

**Q.** And the IC95 [15]?
**A.** The IC95 was 43 nM.

**Q.** And the inhibition [16]?
**A.** Its inhibition is “Active”.

**Q.** What about the Ki [17] of the same compound?
**A.** Its Ki is 0.61 nM.

**Q.** What about the inhibition [18] of the same compound?
**A.** The inhibition was “Active”.

**Q.** And the inhibition [19]?
**A.** The inhibition was “inactive”.

**Q.** What about the solubility [20] of the same compound?
**A.** Its solubility is 40 µg/mL (≈ 88.8 µM).

**Q.** And the Vd [21]?
**A.** The Vd was 2.5 L/kg.

**Q.** What about the inhibition [22] of the same compound?
**A.** The inhibition was “Active”.

**Q.** What about the IC95 [23] of the same compound?
**A.** Its IC95 is 4.1 nM.

**Q.** What about the half-life [24] of the same compound?
**A.** Its half-life is 6.3 h.

**Q.** And the inhibition [25]?
**A.** The inhibition was “Active”.

**Q.** What about the inhibition [26] of the same compound?
**A.** The inhibition was “Active”.

**Q.** And the clearance [27]?
**A.** Its clearance is 4.7 mL/min/kg.

**Q.** What about the bioavailability [28] of the same compound?
**A.** Its bioavailability is 32%.

**Q.** And the inhibition [29]?
**A.** The inhibition was “Active”.

**Q.** What about the IC95 [30] of the same compound?
**A.** The IC95 was 9.7 nM.

**Q.** What about the inhibition [31] of the same compound?
**A.** The inhibition was “Active”.

**Q.** And the IC95 [32]?
**A.** The IC95 was 68 nM.

**Q.** What about the half-life [33] of the same compound?
**A.** The half-life was 2.8 h.

**Q.** What about the inhibition [34] of the same compound?
**A.** Its inhibition is “Active”.

Reference: ChEMBL document CHEMBL1938372, “Design and synthesis of conformationally constrained inhibitors of non-nucleoside reverse transcriptase” (J Med Chem, 2011)
